# Measurements of several laboratories.
# Each line is one published result; the experiments were not run side by side.
Structure (SMILES),organism,assay,test system,setting,measurement,value
C[C@@H](c1ncncc1F)[C@](O)(Cn1cncn1)c1ccc(F)cc1F,Acanthamoeba griffini,"parasite growth, resazurin",,96 h,IC50,0.29 µM
CC1=NN(CNc2ccccc2[N+](=O)[O-])C(=O)C1=NNn1c(-c2ccccc2)nc2ccccc2c1=O,Aspergillus fumigatus,"microbial growth, broth dilution",,,MIC,50.4 µM
COc1cccc(-n2cc(CN3CCN(C(=O)c4c(C)nc5ccc(Cl)cn45)CC3)nn2)c1,Leishmania major,"parasite growth, resazurin",,"72 h, promastigote",IC50,112 µM
C=CCn1c(-c2ccc(Cl)c(Cl)c2)nc2ccccc21,Enterococcus faecalis,"microbial growth, broth dilution",ATCC29212,,MIC,64 µg/mL
CCCc1cn(CCN2CCN(C(=O)c3c(C)nc4cc(C)ccn34)CC2)nn1,Leishmania major,"parasite growth, resazurin",,"72 h, promastigote",IC50,176 µM
Cc1ccc2nc(-c3ccncc3)[nH]c2c1,Enterococcus faecalis,"microbial growth, broth dilution",ATCC29212,,MIC,64 µg/mL
CC1=NN(CNc2ccc(C(=O)O)cc2)C(=O)C1=NNn1c(-c2ccccc2)nc2ccccc2c1=O,Aspergillus fumigatus,"microbial growth, broth dilution",,,MIC,50.5 µM
Cc1ccn2c(C(=O)N3CCN(Cc4cn(-c5ccccc5)nn4)CC3)c(C)nc2c1,Leishmania major,"parasite growth, resazurin",,"72 h, promastigote",IC50,246 µM
Fc1ccc(-c2nc3ccccc3[nH]2)cc1,Enterococcus faecalis,"microbial growth, broth dilution",ATCC29212,,MIC,256 µg/mL
CN(C)N1C(=O)c2ccccc2C1CB1OC(C)(C)C(C)(C)O1 (centres unmarked),Leishmania major,parasite growth,,"intracellular, amastigote",IC50,94.6 µM
Cc1nc2ccc(Cl)cn2c1C(=O)N1CCN(Cc2cn(-c3ccc(Br)cc3)nn2)CC1,Leishmania major,"parasite growth, resazurin",,"72 h, promastigote",IC50,33.6 µM
C=CCn1c(-c2ccc([N+](=O)[O-])cc2)nc2ccccc21,Enterococcus faecalis,"microbial growth, broth dilution",ATCC29212,,MIC,64 µg/mL
Cc1ccc(C)n1-c1ccc(-c2nnc(S)s2)cc1,Enterococcus faecalis,"microbial growth, broth dilution",ATCC14506,18 h,MIC,1 µg/mL
Cc1ccc2nc(-c3ccc(Cl)c(Cl)c3)[nH]c2c1,Enterococcus faecalis,"microbial growth, broth dilution",ATCC29212,,MIC,16 µg/mL
CCCCCCCCCc1cn(CCN2CCN(C(=O)c3c(C)nc4cc(C)ccn34)CC2)nn1,Leishmania major,"parasite growth, resazurin",,"72 h, promastigote",IC50,38.5 µM
C[C@@H]1[C@H](O)[C@@H](C)/C=C/C=C/C=C/C=C/C=C/C=C/C=C/[C@H](O[C@@H]2O[C@H](C)[C@@H](O)[C@H](N)[C@@H]2O)C[C@@H]2O[C@](O)(C[C@@H](O)C[C@@H](O)[C@H](O)CC[C@@H](O)C[C@@H](O)CC(=O)O[C@H]1C)C[C@H](O)[C@H]2C(=O)O,Aspergillus fumigatus,"microbial growth, resazurin",ATCC204305,,IC50,1.18 µg/mL
CC1=NN(CNc2ccc(O)cc2)C(=O)C1=NNn1c(-c2ccccc2)nc2ccccc2c1=O,Aspergillus fumigatus,"microbial growth, broth dilution",,,MIC,53.5 µM
Cc1nc2ccc(Cl)cn2c1C(=O)N1CCN(Cc2cn(-c3ccccc3)nn2)CC1,Leishmania major,"parasite growth, resazurin",,"72 h, promastigote",IC50,192 µM
c1ccc2c(-c3nc4ccccc4[nH]3)c3ccccc3cc2c1,Enterococcus faecalis,"microbial growth, broth dilution",ATCC29212,,MIC,64 µg/mL
C[C@@H]1[C@H](O)[C@@H](C)/C=C/C=C/C=C/C=C/C=C/C=C/C=C/[C@H](O[C@@H]2O[C@H](C)[C@@H](O)[C@H](N)[C@@H]2O)C[C@@H]2O[C@](O)(C[C@@H](O)C[C@@H](O)[C@H](O)CC[C@@H](O)C[C@@H](O)CC(=O)O[C@H]1C)C[C@H](O)[C@H]2C(=O)O,Aspergillus fumigatus,microbial killing,ATCC204305,,MFC,2.57 µM
